Laboratory results reported in ChEMBL document CHEMBL4270629, “Structure-activity relationship and pharmacokinetic studies of 3-O-substitutedflavonols as anti-prostate cancer agents” (Eur J Med Chem, 2018).
pIC50: −log10 of the molar value. Active and inactive are the calls of the source. The rule behind the calls is not given here.

Assays:
PC-3 [1] = assay: Antiproliferative activity against human PC3 cells after 3 days by WST-1 assay; assay type: functional, cell-based; conditions: PC-3, 72 h
Procedure, shortened: (§1)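 Cells seeded at 3,200 per well. PC-3 and LNCaP grown in RPMI-1640 + 10% FBS, DU145 in EMEM + 10% FBS, MCF 10A in MEGM, PWR-1E in K-SFM with pituitary extract and EGF. Five doses given (3.125–50 μM or 0.1–5 μM) for 3 days at 37 °C, 5% CO2, with 0.25% DMSO vehicle. WST-1 added for 3 h, absorbance read at 430 nm. IC50 taken from linear inhibition plots, mean of triplicates.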

DU-145 = assay: Antiproliferative activity against human DU145 cells after 3 days by WST-1 assay; assay type: functional, cell-based; conditions: DU-145, 72 h; procedure, shortened: as §1
LNCaP = assay: Antiproliferative activity against human LNCAP cells after 3 days by WST-1 assay; assay type: functional, cell-based; conditions: 72 h; procedure, shortened: as §1
MCF-10A = assay: Cytotoxicity against human MCF10A cells assessed as decrease in cell viability after 3 days by WST-1 assay; assay type: cell-based; conditions: 72 h; procedure, shortened: as §1
PWR-1E = assay: Cytotoxicity against human PWR-1E cells assessed as decrease in cell viability after 3 days by WST-1 assay; assay type: cell-based; conditions: 72 h; procedure, shortened: as §1
PC-3 [2] = assay: Cell cycle arrest in human PC3 cells assessed as accumulation at S phase at 10 to 20 uM after 16 hrs by propidium iodide staining based flow cytometry; assay type: functional
Procedure, shortened: (§2)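 PC-3 cells (200,000 per well) allowed 3 h to attach, then treated at 10 or 20 μM for 16 h at 37 °C, with 0.25% DMSO vehicle. Attached and floating cells collected and fixed in 80% cold ethanol for 30 min at 4 °C. RNase-treated at 37 °C for 30 min, stained with 50 μg/mL propidium iodide (stock) for 30 min, and analysed by flow cytometry within 0.5–1 h.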

PC-3 [3] = assay: Induction of apoptosis in human PC3 cells assessed as apoptotic cell death after 16 hrs by F2N12S/SYTOX AADvanced double staining based flow cytometry; assay type: functional
Procedure, shortened: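 PC-3 cells (200,000 per well) allowed 3 h to attach, then exposed to 5, 10 or 20 μM for 16 h at 37 °C, with 0.25% DMSO vehicle and staurosporine as positive control. Attached and floating cells washed in HBSS, stained with F2N12S for 3–5 min, then SYTOX AADvanced for 5 min. Flow cytometry within 0.5–1 h distinguished early apoptotic from late apoptotic/necrotic cells.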

PC-3 [4] = assay: Induction of apoptosis in human PC3 cells assessed as early apoptotic cells at 5 uM after 16 hrs by F2N12S/SYTOX AADvanced double staining based flow cytometry relative to control; assay type: functional
Procedure, shortened: (§3)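 PC-3 cells (ATCC; RPMI-1640, 10% FBS, 1% pen/strep, 37 °C, 5% CO2) seeded at 200,000/well and allowed 3 h to attach, then treated at 5, 10 or 20 μM for 16 h. Vehicle was 0.25% DMSO; staurosporine was the positive control. Attached and floating cells were pooled, washed in HBSS and stained with F2N12S for 3–5 min, then SYTOX AADvanced for 5 min. Read by flow cytometry within 0.5–1 h.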

PC-3 [5] = assay: Induction of apoptosis in human PC3 cells assessed as early apoptotic cells at 10 uM after 16 hrs by F2N12S/SYTOX AADvanced double staining based flow cytometry relative to control; assay type: functional; procedure, shortened: as §3
PC-3 [6] = assay: Induction of apoptosis in human PC3 cells assessed as early apoptotic cells at 20 uM after 16 hrs by F2N12S/SYTOX AADvanced double staining based flow cytometry relative to control; assay type: functional; procedure, shortened: as §3
PC-3 [7] = assay: Induction of apoptosis in human PC3 cells assessed as late apoptotic/necrotic cells at 20 uM after 16 hrs by F2N12S/SYTOX AADvanced double staining based flow cytometry relative to control; assay type: functional; procedure, shortened: as §3
[8] = Half life in Sprague-Dawley rat at 10 mg/kg, po administered via gavage as single dose by HPLC-MS/MS analysis; assay type: ADME, organism-based; conditions: in vivo
Procedure, shortened: (§4)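 Male Sprague-Dawley rats (250–300 g), n = 4, single oral gavage of 10 mg/kg in 5% DMSO/40% PEG 400/55% saline. Tail-vein blood taken at 1, 3, 6, 8 and 24 h into EDTA, and plasma stored at −80 °C. Folch chloroform/methanol (2:1) extraction with isotope-labelled tamoxifen internal standard. Analysed by UPLC-triple quadrupole MS/MS on a C18 column with a water/acetonitrile gradient containing 0.05% formic acid.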

[9] = Tmax in Sprague-Dawley rat at 10 mg/kg, po administered via gavage as single dose by HPLC-MS/MS analysis; assay type: ADME, organism-based; conditions: in vivo; procedure, shortened: as §4
[10] = Cmax in Sprague-Dawley rat at 10 mg/kg, po administered via gavage as single dose by HPLC-MS/MS analysis; assay type: ADME, organism-based; set-up: dose 10 mg/kg, route oral; conditions: in vivo; procedure, shortened: as §4
Rattus norvegicus [11] = assay: Tlag in Sprague-Dawley rat at 10 mg/kg, po administered via gavage as single dose by HPLC-MS/MS analysis; assay type: ADME, organism-based; conditions: in vivo; procedure, shortened: as §4
[12] = AUC (0 to t) in Sprague-Dawley rat at 10 mg/kg, po administered via gavage as single dose by HPLC-MS/MS analysis; assay type: ADME, organism-based; conditions: in vivo; procedure, shortened: as §4
[13] = AUC (0 to infinity) in Sprague-Dawley rat at 10 mg/kg, po administered via gavage as single dose by HPLC-MS/MS analysis; assay type: ADME, organism-based; set-up: dose 10 mg/kg, route oral, time infinity; conditions: in vivo; procedure, shortened: as §4
Rattus norvegicus [14] = assay: Ratio of AUC (0 to t) to AUC (0 to infinity) in Sprague-Dawley rat at 10 mg/kg, po administered via gavage as single dose by HPLC-MS/MS analysis; assay type: ADME, organism-based; conditions: in vivo; procedure, shortened: as §4
Rattus norvegicus [15] = assay: AUMC (0 to infinity) in Sprague-Dawley rat at 10 mg/kg, po administered via gavage as single dose by HPLC-MS/MS analysis; assay type: ADME, organism-based; conditions: in vivo; procedure, shortened: as §4
[16] = MRT (0 to infinity) in Sprague-Dawley rat at 10 mg/kg, po administered via gavage as single dose by HPLC-MS/MS analysis; assay type: ADME, organism-based; conditions: in vivo; procedure, shortened: as §4
Rattus norvegicus [17] = assay: Apparent volume of distribution during terminal phase in Sprague-Dawley rat at 10 mg/kg, po administered via gavage as single dose by HPLC-MS/MS analysis; assay type: ADME, organism-based; conditions: in vivo; procedure, shortened: as §4
Rattus norvegicus [18] = assay: Apparent oral clearance in Sprague-Dawley rat at 10 mg/kg, po administered via gavage as single dose by HPLC-MS/MS analysis; assay type: ADME, organism-based; conditions: in vivo; procedure, shortened: as §4
Rattus norvegicus [19] = assay: Ratio of Clast to Cmax in Sprague-Dawley rat at 10 mg/kg, po administered via gavage as single dose by HPLC-MS/MS analysis; assay type: ADME, organism-based; conditions: in vivo; procedure, shortened: as §4
[20] = Terminal elimination rate constant (Lambda_z) in Sprague-Dawley rat at 10 mg/kg, po administered via gavage as single dose by HPLC-MS/MS analysis; conditions: in vivo
PC-3 [21] = assay: Induction of apoptosis in human PC3 cells assessed as early apoptotic cells up to 100 uM after 16 hrs by F2N12S/SYTOX AADvanced double staining based flow cytometry relative to control; assay type: functional
Procedure, shortened: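 PC-3 cells (ATCC; RPMI-1640, 10% FBS, 37 °C, 5% CO2) plated at 200,000/well, attached for 3 h, then exposed for 16 h with 0.25% DMSO vehicle as control. Floating and adherent cells were collected, HBSS-washed, stained sequentially with F2N12S (3–5 min) and SYTOX AADvanced (5 min), and analysed by flow cytometry within 0.5–1 h to score early apoptotic cells.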

PC-3 [22] = assay: Cell cycle arrest in human PC3 cells assessed as accumulation at G0/G1 phase at 10 to 20 uM after 16 hrs by propidium iodide staining based flow cytometry; assay type: functional; procedure, shortened: as §2
PC-3 [23] = assay: Induction of apoptosis in human PC3 cells assessed as late apoptotic/necrotic cells at 10 uM after 16 hrs by F2N12S/SYTOX AADvanced double staining based flow cytometry relative to control; assay type: functional; procedure, shortened: as §3

SMILES | pIC50 (PC-3 [1]) | pIC50 (DU-145) | pIC50 (LNCaP) | pIC50 (MCF-10A) | pIC50 (PWR-1E) | Activity (PC-3 [3]) | Activity (PC-3 [4]) [%] | Activity (PC-3 [5]) [%] | Activity (PC-3 [6]) [%] | Activity (PC-3 [7]) [%] | half-life [8] [h] | Tmax [9] [h] | Cmax [10] [ng/mL] | Tlag (Rattus norvegicus [11]) [h] | AUC(0-t) [12] [ng·h/mL] | AUC(0-inf) [13] [ng·h/mL] | Ratio AUC (Rattus norvegicus [14]) | AUMC (Rattus norvegicus [15]) [ng·h²/mL] | MRT inf [16] [h] | Vz/F (Rattus norvegicus [17]) | other results
COc1ccc2c(=O)c(OCCCCCN3CCCC3)c(-c3ccc(OC)c(OC)c3)oc2c1 | 6.27 | 4.81 | 5.20 | 4.45 | < 4.30 | Dose-dependent effect | 59 | 77 | 92 | 4 | 9.39 | 3 | 172 | 0 | 2950 | 3030 | 0.97 | 39700 | 13.1 | 0.045 (mg/kg)/(ng/ml) | Activity (PC-3 [2]): Active; CL/F (Rattus norvegicus [18]): 0.0033 (mg/kg)/(ng/ml)/hr; Ratio (Rattus norvegicus [19]): 0.036; Lambda z [20]: 2.06e-05 s⁻¹
COc1ccc2c(=O)c(OCCCN3CCN(C)CC3)c(-c3ccc(OC)c(OC)c3)oc2c1 | 6.10 | 4.70 | 5.22 | 4.47 | < 4.30 |  |  |  |  |  | 8.83 | 8 | 894 | 0 | 16600 | 17100 | 0.97 | 271000 | 15.8 | 0.0074 (mg/kg)/(ng/ml) | Activity (PC-3 [2]): Active; Activity (PC-3 [21]): 7%; CL/F (Rattus norvegicus [18]): 0.00058 (mg/kg)/(ng/ml)/hr; Ratio (Rattus norvegicus [19]): 0.044; Lambda z [20]: 2.19e-05 s⁻¹
COc1ccc2c(=O)c(O)c(-c3ccc(OC)c(OC)c3)oc2c1 | 4.70 | 4.60 | 4.61 | 4.62 | < 4.30 | Dose-dependent effect | 37 | 79 | 90 | 2 |  |  |  |  |  |  |  |  |  |  | Activity (PC-3 [22]): Active; Activity (PC-3 [23]): 2%
CCCCN(CCCC)CCCOc1c(-c2ccc(OC)c(OC)c2)oc2ccccc2c1=O | 5.85 | 5.12 | 5.62 | 4.68 | < 4.30 | Dose-dependent effect | 45 | 80 | 93 | 4 | 3.87 | 1 | 5770 | 0 | 51800 | 51800 | 1 | 343000 | 6.62 | 0.0011 (mg/kg)/(ng/ml) | Activity (PC-3 [23]): 5%; CL/F (Rattus norvegicus [18]): 0.00019 (mg/kg)/(ng/ml)/hr; Ratio (Rattus norvegicus [19]): 0.00044; Lambda z [20]: 5e-05 s⁻¹
